Assay results: ChEMBL document CHEMBL1128678, “Preparation of 18F-labeled muscarinic agonist with M2 selectivity” (J Med Chem, 1995)
pKi: −log10 of the molar value. Values joined by “and” are separate entries in the source; they are usually repeats but may differ in a detail not shown here. Equal entries are not always repeated.

Assays:
[1] = system: Rattus norvegicus; assay: In vivo biodistribution in blood after 120 min of administration in rat; assay type: ADME, organism-based; settings: 2 h
Method in brief: (§1)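 [18F] tracer formulated in PBS with under 10% ethanol; 15 μCi given by tail vein to Sprague-Dawley rats (200–250 g). Groups of five sacrificed at 15, 60 or 120 min. Brain dissected into 11 regions, with blood, heart, bone and lung also collected. Tissues weighed and counted, and % ID/g calculated; n = 5 or 6.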

[2] = system: Rattus norvegicus; assay: In vivo biodistribution in blood after 15 min of administration in rat; assay type: ADME, organism-based; settings: 0.25 h; method in brief: as §1
[3] = system: Rattus norvegicus; assay: In vivo biodistribution in blood after 60 min of administration in rat; assay type: ADME, organism-based; settings: 1 h; method in brief: as §1
[4] = system: Rattus norvegicus; assay: In vivo biodistribution in blood at 60 min for no inhibitor was co-injected in rat; assay type: ADME, organism-based; settings: 1 h
[5] = system: Rattus norvegicus; assay: In vivo biodistribution in bone after 120 min of administration in rat; assay type: ADME, organism-based, Bone element; settings: 2 h; method in brief: as §1
[6] = system: Rattus norvegicus; assay: In vivo biodistribution in LT-THAL after 120 min of administration in rat; assay type: ADME, organism-based; settings: 2 h; method in brief: as §1
[7] = system: Rattus norvegicus; assay: In vivo biodistribution in LT-THAL after 60 min of administration in rat; assay type: ADME, organism-based; settings: 1 h; method in brief: as §1
[8] = system: Rattus norvegicus; assay: In vivo biodistribution in LT-THAL at 60 min for no inhibitor was co-injected in rat; assay type: ADME, organism-based; settings: 1 h
[9] = system: Rattus norvegicus; assay: In vivo biodistribution in MEDULL after 120 min of administration in rat; assay type: ADME, organism-based; settings: 2 h; method in brief: as §1
[10] = system: Rattus norvegicus; assay: In vivo biodistribution in MEDULL after 15 min of administration in rat; assay type: ADME, organism-based; settings: 0.25 h; method in brief: as §1
[11] = system: Rattus norvegicus; assay: In vivo biodistribution in MEDULL after 60 min of administration in rat; assay type: ADME, organism-based; settings: 1 h; method in brief: as §1
[12] = system: Rattus norvegicus; assay: In vivo biodistribution in PONS after 120 min of administration in rat; assay type: ADME, organism-based; settings: 2 h; method in brief: as §1
[13] = system: Rattus norvegicus; assay: In vivo biodistribution in PONS after 15 min of administration in rat; assay type: ADME, organism-based; settings: 0.25 h; method in brief: as §1
[14] = system: Rattus norvegicus; assay: In vivo biodistribution in PONS after 60 min of administration in rat; assay type: ADME, organism-based; settings: 1 h; method in brief: as §1
[15] = system: Rattus norvegicus; assay: In vivo biodistribution in LT-CTX after 120 min of administration in rat; assay type: ADME, organism-based; settings: 2 h; method in brief: as §1
[16] = system: Rattus norvegicus; assay: In vivo biodistribution in LT-CTX after 15 min of administration in rat; assay type: ADME, organism-based; settings: 0.25 h; method in brief: as §1
[17] = system: Rattus norvegicus; assay: In vivo biodistribution in LT-CTX after 60 min of administration in rat; assay type: ADME, organism-based; settings: 1 h; method in brief: as §1
[18] = system: Rattus norvegicus; assay: In vivo biodistribution in LT-CTX at 60 min for no inhibitor was co-injected in rat; assay type: ADME, organism-based; settings: 1 h
[19] = system: Rattus norvegicus; assay: In vivo biodistribution in LT-HIPP after 120 min of administration in rat; assay type: ADME, organism-based; settings: 2 h; method in brief: as §1
[20] = system: Rattus norvegicus; assay: In vivo biodistribution in LT-HIPP after 15 min of administration in rat; assay type: ADME, organism-based; settings: 0.25 h; method in brief: as §1
[21] = system: Rattus norvegicus; assay: In vivo biodistribution in LT-HIPP after 60 min of administration in rat; assay type: ADME, organism-based; settings: 1 h; method in brief: as §1
[22] = system: Rattus norvegicus; assay: In vivo biodistribution in LT-HIPP at 60 min for no inhibitor was co-injected in rat; assay type: ADME, organism-based; settings: 1 h
[23] = system: Rattus norvegicus; assay: In vivo biodistribution in LT-STR after 120 min of administration in rat; assay type: ADME, organism-based; settings: 2 h; method in brief: as §1
[24] = system: Rattus norvegicus; assay: In vivo biodistribution in LT-STR after 15 min of administration in rat; assay type: ADME, organism-based; settings: 0.25 h; method in brief: as §1
[25] = system: Rattus norvegicus; assay: In vivo biodistribution in LT-STR after 60 min of administration in rat; assay type: ADME, organism-based; settings: 1 h; method in brief: as §1
[26] = system: Rattus norvegicus; assay: In vivo biodistribution in LT-STR at 60 min for no inhibitor was co-injected in rat; assay type: ADME, organism-based; settings: 1 h
[27] = system: Rattus norvegicus; assay: In vivo biodistribution in CBLL after 120 min of administration in rat; assay type: ADME, organism-based; settings: 2 h; method in brief: as §1
[28] = system: Rattus norvegicus; assay: In vivo biodistribution in CBLL after 15 min of administration in rat; assay type: ADME, organism-based; settings: 0.25 h; method in brief: as §1
[29] = system: Rattus norvegicus; assay: In vivo biodistribution in CBLL after 60 min of administration in rat; assay type: ADME, organism-based; settings: 1 h; method in brief: as §1
[30] = system: Rattus norvegicus; assay: In vivo biodistribution in CBLL at 60 min for no inhibitor was co-injected in rat; assay type: ADME, organism-based; settings: 1 h
[31] = system: Rattus norvegicus; assay: In vivo biodistribution in lung after 60 min of administration in rat; assay type: ADME, organism-based; settings: 1 h; method in brief: as §1
[32] = system: Rattus norvegicus; assay: In vivo biodistribution in lung at 60 min for no inhibitor was co-injected in rat; assay type: ADME, organism-based; settings: 1 h
Method in brief: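 [18F]tracer formulated in phosphate-buffered saline (<10% ethanol), 15 μCi injected via tail vein into Sprague-Dawley rats (200–250 g); no inhibitor co-injected. Animals sacrificed in groups of five at 60 min postinjection. Lung sample collected, weighed, counted for activity, and % ID/g calculated (n = 5 or 6).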

[33] = system: Rattus norvegicus; assay: In vivo biodistribution in heart at 60 min as a function of 5 nM of (R,R) IQNB (inhibitor) in rat; assay type: ADME, organism-based; settings: 1 h
[34] = system: Rattus norvegicus; assay: In vivo biodistribution in heart at 60 min for no inhibitor was co-injected in rat; assay type: ADME, organism-based; settings: 1 h
[35] = system: Rattus norvegicus; assay: In vivo biodistribution in lung after 120 min of administration in rat; assay type: ADME, organism-based; settings: 2 h; method in brief: as §1
[36] = system: Rattus norvegicus; assay: In vivo biodistribution in lung after 15 min of administration in rat; assay type: ADME, organism-based; settings: 0.25 h; method in brief: as §1
[37] = In vivo biodistribution in bone at 60 min for no inhibitor was co-injected in rat; assay type: ADME, organism-based, Bone element; settings: 1 h
[38] = In vivo biodistribution in heart after 120 min of administration.; assay type: ADME, organism-based; settings: 2 h; method in brief: as §1
[39] = system: Rattus norvegicus; assay: In vivo biodistribution in heart after 15 min of administration in rat; assay type: ADME, organism-based; settings: 0.25 h; method in brief: as §1
[40] = system: Rattus norvegicus; assay: In vivo biodistribution in heart after 60 min of administration in rat; assay type: ADME, organism-based; settings: 1 h; method in brief: as §1
[41] = system: Rattus norvegicus; assay: In vivo biodistribution in heart at 60 min as a function of 500 nM of (R,S) -fluoromethyl QNB(inhibitor) in rat; assay type: ADME, organism-based; settings: 1 h
[42] = system: Rattus norvegicus; assay: In vivo biodistribution in bone after 15 min of administration in rat; assay type: ADME, organism-based, Bone element; settings: 0.25 h; method in brief: as §1
[43] = system: Rattus norvegicus; assay: In vivo biodistribution in bone after 60 min of administration in rat; assay type: ADME, organism-based, Bone element; settings: 1 h; method in brief: as §1
[44] = system: Rattus norvegicus; assay: In vivo biodistribution in LT-CTX at 60 min for no inhibitor was co-injected co-injected in rat; assay type: ADME, organism-based; settings: 1 h
[45] = system: Rattus norvegicus; assay: In vivo biodistribution in MEDULL at 60 min for no inhibitor was co-injected in rat; assay type: ADME, organism-based; settings: 1 h
[46] = biological target: T1, Muscarinic acetylcholine receptor M2 (Rattus norvegicus, UniProt P10980); assay: In vitro binding affinity towards Muscarinic acetylcholine receptor M2 was determined by measuring its ability to displace [3H]-AF-DX 384 from rat heart membranes; set-up: species or system Membrane
T1 sequence (P10980 whole entry): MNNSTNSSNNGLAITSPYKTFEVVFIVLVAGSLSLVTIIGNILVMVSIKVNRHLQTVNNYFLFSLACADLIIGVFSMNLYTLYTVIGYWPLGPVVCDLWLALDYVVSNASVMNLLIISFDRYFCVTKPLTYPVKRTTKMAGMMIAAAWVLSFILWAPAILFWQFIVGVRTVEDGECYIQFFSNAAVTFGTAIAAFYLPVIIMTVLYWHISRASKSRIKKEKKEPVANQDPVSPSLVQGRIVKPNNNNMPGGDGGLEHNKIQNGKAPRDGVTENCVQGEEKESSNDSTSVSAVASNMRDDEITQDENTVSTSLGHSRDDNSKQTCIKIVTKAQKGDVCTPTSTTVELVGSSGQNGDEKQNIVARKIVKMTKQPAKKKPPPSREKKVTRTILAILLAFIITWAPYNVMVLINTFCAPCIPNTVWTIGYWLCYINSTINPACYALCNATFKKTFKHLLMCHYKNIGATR
Method in brief: (§2)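 Displacement binding performed by NovaScreen. For M1, the tracer was [3H]pirenzepine with bovine striatal membranes. For M2, it was [3H]AF-DX 384 with rat heart membranes. Ki values in nM were calculated by LIGAND analysis.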

[47] = biological target: T2, Muscarinic acetylcholine receptor M1 (Bos taurus, UniProt Q8WMX0); assay: In vitro binding affinity towards Muscarinic acetylcholine receptor M1 was determined by measuring its ability to displace [3H]pirenzepine from bovine striatal membranes; set-up: species or system Striatum, Membrane; method in brief: as §2
T2 sequence (Q8WMX0 whole entry): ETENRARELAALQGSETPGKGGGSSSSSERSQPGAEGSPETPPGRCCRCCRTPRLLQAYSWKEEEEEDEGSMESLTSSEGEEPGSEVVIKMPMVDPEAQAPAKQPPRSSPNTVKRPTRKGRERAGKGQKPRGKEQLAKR

[48] = biological target: Muscarinic acetylcholine receptor M3 (Cavia porcellus, UniProt Q8VH26); assay: In vitro binding affinity towards Muscarinic acetylcholine receptor M3 was determined by measuring its ability to displace [3H]-N-methyl- Scopolamine from guinea pig ileum; assay type: tissue-based
Chain of Muscarinic acetylcholine receptor M3 (Q8VH26 whole entry): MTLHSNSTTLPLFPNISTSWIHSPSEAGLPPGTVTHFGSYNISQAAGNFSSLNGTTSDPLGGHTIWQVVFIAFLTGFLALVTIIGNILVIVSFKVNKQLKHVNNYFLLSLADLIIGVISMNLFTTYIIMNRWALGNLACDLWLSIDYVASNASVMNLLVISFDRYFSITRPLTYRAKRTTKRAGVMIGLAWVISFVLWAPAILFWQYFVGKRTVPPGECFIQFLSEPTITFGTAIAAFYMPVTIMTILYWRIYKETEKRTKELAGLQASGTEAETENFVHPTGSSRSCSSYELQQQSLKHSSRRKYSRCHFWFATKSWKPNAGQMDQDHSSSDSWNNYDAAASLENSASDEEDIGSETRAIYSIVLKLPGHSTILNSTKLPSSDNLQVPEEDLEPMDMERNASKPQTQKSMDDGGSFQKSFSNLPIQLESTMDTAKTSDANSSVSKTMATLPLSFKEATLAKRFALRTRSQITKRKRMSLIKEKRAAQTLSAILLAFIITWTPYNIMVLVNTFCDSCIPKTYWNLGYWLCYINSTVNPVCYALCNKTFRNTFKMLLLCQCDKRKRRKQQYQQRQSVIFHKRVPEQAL

Structure (SMILES): CN1CC=C(c2nsnc2SCCC[18F])CC1
- ID/g [1]: 0.1%
- ID/g [2]: 0.181%
- ID/g [3]: 0.124%
- ID/g [4]: 0.126% and 0.13% and 0.18%
- ID/g [5]: 0.993%
- ID/g [6]: 0.153%
- ID/g [7]: 0.293%
- ID/g [8]: 0.413% and 0.45% and 0.56%
- ID/g [9]: 0.226%
- ID/g [10]: 0.788%
- ID/g [11]: 0.438%
- ID/g [12]: 0.238%
- ID/g [13]: 0.824%
- ID/g [14]: 0.385%
- ID/g [15]: 0.139%
- ID/g [16]: 1.125%
- ID/g [17]: 0.368%
- ID/g [18]: 0.484% and 0.52%
- ID/g [19]: 0.119%
- ID/g [20]: 0.826%
- ID/g [21]: 0.363%
- ID/g [22]: 0.429% and 0.47% and 0.65%
- ID/g [23]: 0.123%
- ID/g [24]: 0.861%
- ID/g [25]: 0.353%
- ID/g [26]: 0.448% and 0.46% and 0.64%
- ID/g [27]: 0.154%
- ID/g [28]: 0.766%
- ID/g [29]: 0.285%
- ID/g [30]: 0.382% and 0.44% and 0.47%
- ID/g [31]: 0.261%
- ID/g [32]: 0.372%
- ID/g [33]: 0.13% and 0.43% and 0.49% and 0.46% and 0.44% and 0.54% and 0.63% and 0.42%
- ID/g [34]: 0.171%
- ID/g [35]: 0.156%
- ID/g [36]: 0.871%
- ID/g [37]: 0.501%
- ID/g [38]: 0.096%
- ID/g [39]: 0.324%
- ID/g [40]: 0.121%
- ID/g [41]: 0.17% and 0.44% and 0.43% and 0.39% and 0.48% and 0.56% and 0.61%
- ID/g [42]: 0.225%
- ID/g [43]: 0.762%
- ID/g [44]: 0.7%
- ID/g [45]: 0.529% and 0.63% and 0.71%

Structure (SMILES): CCCSc1nsnc1C1=CCN(C)CC1
- pKi [46]: 8.82
- pKi [47]: 7.64
- pKi [48]: 6.79

Structure (SMILES): CN1CCC=C(c2nsnc2SCCF)C1
- pKi [46]: 8.74
- pKi [47]: 7.60
- pKi [48]: < 5.00

Structure (SMILES): CN1CCC=C(c2nsnc2SCCCF)C1
- pKi [46]: 8.66
- pKi [47]: 8.13
- pKi [48]: 7.10

Structure (SMILES): CN1CCC=C(c2nsnc2SCCCCCF)C1
- pKi [46]: 8.20
- pKi [47]: 8.64
- pKi [48]: 6.80

Structure (SMILES): CCCCCSc1nsnc1C1=CCN(C)CC1
- pKi [46]: 8.40
- pKi [47]: 7.44
- pKi [48]: < 5.00
